Measurements from ChEMBL document CHEMBL1136866, “Synthesis, antiplatelet and in silico evaluations of novel N-substituted-phenylamino-5-methyl-1H-1,2,3-triazole-4-carbohydrazides” (Bioorg Med Chem, 2009).
Converted amounts (≈) assume the structure as drawn. The source made the active and inactive calls. The rule behind the calls is not given here.

Experiments:
Type in all cases: functional
[1] = Antiplatelet activity in human citreated platelet rich plasma assessed as inhibition of adenosine diphosphate-induced platelet aggregation preincubated before adenosine diphosphate challenge
Procedure, shortened: (§1)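 Human PRP prepared by whole-blood centrifugation (120g, 5 min, room temperature) and adjusted to 3.0 × 10^5 platelets/μL using homologous platelet-poor plasma (1500g, 5 min). Compound at 1–500 μg ml−1, or DMSO (final 1%), preincubated with PRP 2 min at 37 °C before agonist (ADP, adrenaline or arachidonic acid). IC50 in μg ml−1 from aggregation inhibition, assayed within 3 h of sampling.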

Platelet = assay: Antiplatelet activity in human citreated platelet rich plasma assessed as inhibition of adrenaline-induced platelet aggregation at 100 ug/ml preincubated before adrenaline challenge
Procedure, shortened: (§2)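 Human PRP from whole blood spun 120g, 5 min, room temperature; platelet count set to 3.0 × 10^5/μL with homologous platelet-poor plasma (1500g, 5 min). PRP preincubated 2 min at 37 °C with compound at 100 μg ml−1 or DMSO solvent (final 1%), then agonist added (ADP, adrenaline or arachidonic acid). Read-out: % inhibition of aggregation, measured within 3 h of blood sampling.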

[2] = Antiplatelet activity in human citreated platelet rich plasma assessed as inhibition of arachidonic acid-induced platelet aggregation at 100 ug/ml preincubated before arachidonic acid challenge; procedure, shortened: as §2
[3] = Antiplatelet activity in human citreated platelet rich plasma assessed as inhibition of arachidonic acid-induced platelet aggregation preincubated before arachidonic acid challenge; procedure, shortened: as §1
[4] = Antiplatelet activity in human citreated platelet rich plasma assessed as inhibition of adrenaline-induced platelet aggregation preincubated before adrenaline challenge; procedure, shortened: as §1
[5] = Antiplatelet activity in human citreated platelet rich plasma assessed as inhibition of adenosine diphosphate-induced platelet aggregation at 100 ug/ml preincubated before adenosine diphosphate challenge; procedure, shortened: as §2

SMILES | IC50 [1] | inhibition (Platelet) | inhibition at 100 µg/mL [2] | IC50 [3] | IC50 [4] | inhibition at 100 µg/mL [5]
Cc1c(C(=O)N/N=C/c2ccc(Br)s2)nnn1Nc1ccccc1 | 317 µg/mL (≈ 782 µM) | Active | ≥ 50% | 9.1 µg/mL (≈ 22.5 µM) | 13.4 µg/mL (≈ 33.1 µM) | 
Cc1c(C(=O)N/N=C/c2ccccc2)nnn1Nc1ccc(Cl)cc1 | 180 µg/mL (≈ 508 µM) | Active | ≥ 50% | 32.2 µg/mL (≈ 90.8 µM) | 28.9 µg/mL (≈ 81.5 µM) | 
Cc1c(C(=O)N/N=C/c2ccc([N+](=O)[O-])o2)nnn1Nc1ccccc1 | 11.6 µg/mL (≈ 32.6 µM) | Active |  | 169 µg/mL (≈ 476 µM) | 8.9 µg/mL (≈ 25 µM) | > 50%
Cc1c(C(=O)N/N=C/c2ccncc2)nnn1Nc1ccc(Cl)cc1 | 169 µg/mL (≈ 474 µM) |  | ≥ 50% | 33.1 µg/mL (≈ 93 µM) | 145 µg/mL (≈ 406 µM) | 
Cc1c(C(=O)N/N=C/c2ccc(Br)s2)nnn1Nc1ccc(Cl)cc1 | 332 µg/mL (≈ 756 µM) |  | ≥ 50% | 9.1 µg/mL (≈ 20.7 µM) | 144 µg/mL (≈ 328 µM) | 
Cc1c(C(=O)N/N=C/c2ccco2)nnn1Nc1ccccc1 | 338 µg/mL (≈ 1090 µM) | Active |  | 112 µg/mL (≈ 359 µM) | 20.1 µg/mL (≈ 64.8 µM) | 
Cc1c(C(=O)N/N=C/c2ccncc2)nnn1Nc1ccccc1 | 278 µg/mL (≈ 864 µM) |  | ≥ 50% | 8.8 µg/mL (≈ 27.4 µM) | 161 µg/mL (≈ 501 µM) | 
Cc1c(C(=O)N/N=C/c2ccco2)nnn1Nc1ccc(Cl)cc1 | 261 µg/mL (≈ 757 µM) | Active | ≥ 50% | 8.9 µg/mL (≈ 25.8 µM) | 7.8 µg/mL (≈ 22.6 µM) | 
Cc1c(C(=O)N/N=C/c2ccccc2)nnn1Nc1ccccc1 | 19 µg/mL (≈ 59.4 µM) | Active |  | 230 µg/mL (≈ 718 µM) | 9.6 µg/mL (≈ 30 µM) | > 50%
Cc1c(C(=O)N/N=C/c2ccc([N+](=O)[O-])o2)nnn1Nc1ccc(Cl)cc1 | 136 µg/mL (≈ 350 µM) |  | ≥ 50% | 35.5 µg/mL (≈ 91.1 µM) | 147 µg/mL (≈ 377 µM) | 
CC(=O)Oc1ccccc1C(=O)O [ASPIRIN] | 21.5 µg/mL (≈ 119 µM) |  |  | 32.5 µg/mL (≈ 180 µM) | 11.7 µg/mL (≈ 64.9 µM) | 
